Source: ChEMBL document CHEMBL5107946, “SF5- and SCF3-substituted tetrahydroquinoline compounds as potent bactericidal agents against multidrug-resistant persister Gram-positive bacteria” (RSC Med Chem, 2021)
Values after ≈ are worked out from the molar mass of the structure shown. Active and inactive are the calls of the source.

Legend:
Staphylococcus aureus [1] = test: Antibacterial activity against Staphylococcus aureus ATCC 25923 assessed as bacterial growth inhibition at 16 ug/ml incubated for 18 to 20 hrs by CLSI based broth microdilution assay; assay type: functional, organism-based; conditions: dose 16.0 µg/ml, time 18-20 hrs
Outline: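 Single-concentration screen at 16 μg mL−1 final. Overnight TSB culture was diluted 1:1000 in cation-adjusted MHB and grown to early exponential phase. 1 mL of culture was added to compound in glass tubes and incubated overnight at 37 °C. OD600 was read and normalized to the DMSO control after subtracting medium-only OD.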

Enterococcus faecalis [2] = test: Antibacterial activity against Enterococcus faecalis ATCC 29212 assessed as bacterial growth inhibition incubated for 18 to 20 hrs by CLSI based broth microdilution assay; assay type: functional; conditions: time 18-20 hrs
Outline: (§1)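 CLSI broth microdilution; compounds and control antibiotics made up at 10 mg mL−1 in DMSO (stock), serially diluted 1:2 across the plate. Inoculum adjusted to 0.5 McFarland, then diluted 1:100 into wells. Plates incubated static at 37 °C for 18–20 h before MIC read.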

Staphylococcus aureus [3] = test: Antibacterial activity against Staphylococcus aureus ATCC 25923 assessed as bacterial growth inhibition incubated for 18 to 20 hrs by CLSI based broth microdilution assay; assay type: functional; conditions: time 18-20 hrs; outline: as §1
Enterococcus faecalis [4] = test: Antibacterial activity against vancomycin-resistant Enterococcus faecalis ATCC 51575 assessed as bacterial growth inhibition incubated for 18 to 20 hrs by CLSI based broth microdilution assay; assay type: functional; conditions: time 18-20 hrs; outline: as §1
Listeria monocytogenes = test: Antibacterial activity against Listeria monocytogenes ATCC 19115 assessed as bacterial growth inhibition incubated for 18 to 20 hrs by CLSI based broth microdilution assay; assay type: functional; conditions: time 18-20 hrs
Outline: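 MIC by CLSI broth microdilution. Compounds were made as 10 mg mL−1 DMSO stocks and serially diluted 1:2. Inoculum was set to 0.5 McFarland and diluted 1:100 into the wells. Plates were incubated static at 37 °C for 18–20 h before reading the MIC.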

Staphylococcus aureus [5] = test: Antibacterial activity against methicillin-resistant Staphylococcus aureus ATCC 33592 assessed as bacterial growth inhibition incubated for 18 to 20 hrs by CLSI based broth microdilution assay; assay type: functional; conditions: time 18-20 hrs; outline: as §1
Staphylococcus aureus [6] = test: Antibacterial activity against methicillin-resistant Staphylococcus aureus USA300 assessed as bacterial growth inhibition incubated for 18 to 20 hrs by CLSI based broth microdilution assay; assay type: functional; conditions: time 18-20 hrs; outline: as §1
Enterococcus faecium [7] = test: Antibacterial activity against vancomycin-resistant Enterococcus faecium ATCC 700221 assessed as bacterial growth inhibition incubated for 18 to 20 hrs by CLSI based broth microdilution assay
Staphylococcus aureus [8] = test: Antibacterial activity against methicillin-resistant Staphylococcus aureus USA300 assessed as fold increase in MIC incubated for 30 days by resistance development based broth microdilution assay; assay type: functional; conditions: time 30 day
Outline: (§2)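 Multi-step resistance selection over 30 days. MIC determined first. Each day, 5 μL from the turbid well just below the MIC was diluted 1:1000 in CA-MHB and used as inoculum for the next broth microdilution MIC. Resistance defined as a rise of more than four-fold over the starting MIC.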

Staphylococcus aureus [9] = test: Antibacterial activity against methicillin-resistant Staphylococcus aureus ATCC 33592 assessed as fold increase in MIC incubated for 30 days by resistance development based broth microdilution assay; assay type: functional; conditions: time 30 day; outline: as §2
Staphylococcus aureus [10] = test: Antibacterial activity against methicillin-resistant Staphylococcus aureus ST239 (ARLG 1665) assessed as bacterial growth inhibition incubated for 18 to 20 hrs by CLSI based broth microdilution assay; assay type: functional; conditions: time 18-20 hrs; outline: as §1
Staphylococcus aureus [11] = test: Antibacterial activity against methicillin-resistant Staphylococcus aureus ST1312 (ARLG 1649) assessed as bacterial growth inhibition incubated for 18 to 20 hrs by CLSI based broth microdilution assay; assay type: functional; conditions: time 18-20 hrs; outline: as §1
Staphylococcus aureus [12] = test: Antibacterial activity against methicillin-resistant Staphylococcus aureus ST239 (ARLG 1644) assessed as bacterial growth inhibition incubated for 18 to 20 hrs by CLSI based broth microdilution assay; assay type: functional; conditions: time 18-20 hrs; outline: as §1
Staphylococcus aureus [13] = test: Antibacterial activity against methicillin-resistant Staphylococcus aureus ST239 (ARLG 1663) assessed as bacterial growth inhibition incubated for 18 to 20 hrs by CLSI based broth microdilution assay; assay type: functional; conditions: time 18-20 hrs; outline: as §1
Staphylococcus aureus [14] = test: Bactericidal activity against methicillin-resistant Staphylococcus aureus USA300 assessed as reduction in colony forming unit incubated for 20 hrs; assay type: functional
Outline: (§3)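 Follows the broth microdilution MIC plate. 4 μL taken from each well without growth, spotted in duplicate on tryptic soy agar and incubated static at 37 °C for 20 h. MBC taken as the concentration giving 99.9% reduction in CFU.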

Enterococcus faecium [15] = test: Bactericidal activity against vancomycin-resistant Enterococcus faecium ATCC 700221 assessed as reduction in colony forming unit incubated for 20 hrs; conditions: ATCC 700221, 20 h
Staphylococcus aureus [16] = test: Bactericidal activity against Staphylococcus aureus ATCC 25923 assessed as reduction in colony forming unit incubated for 20 hrs; assay type: functional; outline: as §3
Enterococcus faecalis [17] = test: Bactericidal activity against Enterococcus faecalis ATCC 29212 assessed as reduction in colony forming unit incubated for 20 hrs; assay type: functional; outline: as §3
Enterococcus faecalis [18] = test: Bactericidal activity against vancomycin-resistant Enterococcus faecalis ATCC 51575 assessed as reduction in colony forming unit incubated for 20 hrs; assay type: functional; outline: as §3
Staphylococcus aureus [19] = test: Bactericidal activity against methicillin-resistant Staphylococcus aureus ATCC 33592 assessed as reduction in colony forming unit incubated for 20 hrs; assay type: functional; outline: as §3
Cell membrane [20] = test: Induction of cell membrane permeability in Staphylococcus aureus ATCC 25923 at 4 ug/ml by DiOC2 dye based flow cytometry assay; conditions: dose 4.0 µg/ml
Outline: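 Flow cytometry on S. aureus ATCC 25923 grown in TSB to exponential phase (OD600 0.2–0.3), then treated. Cells were washed twice in PBS and resuspended in buffer. To-PRO 3 iodide (red) and DiOC2 (green) were added and samples analysed immediately. The red/green ratio was used as the permeabilization readout, with bithionol 4 μg mL−1 as positive control.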

Cell membrane [21] = test: Induction of cell membrane disruption in persister Staphylococcus aureus ATCC 25923 at 32 ug/ml incubated for 6 hrs by scanning electron microscopy; conditions: dose 32.0 µg/ml

| SMILES | Activity (Staphylococcus aureus [1]) | MIC (Enterococcus faecalis [2]) [µg/mL] | MIC (Staphylococcus aureus [3]) [µg/mL] | MIC (Enterococcus faecalis [4]) [µg/mL] | MIC (Listeria monocytogenes) [µg/mL] | MIC (Enterococcus faecium [7]) [µg/mL] | other results |
| --- | --- | --- | --- | --- | --- | --- | --- |
| Fc1ccc2c(c1)[C@H]1[C@@H]3CC[C@@H](C3)[C@H]1[C@H](c1c[nH]nc1C(F)(F)F)N2 | Active | – | – | – | – | – | – |
| FC(F)(F)Sc1ccc2c(c1)[C@H]1[C@@H]3CC[C@@H](C3)[C@H]1[C@H](c1c[nH]nc1C(F)(F)F)N2 | Active | 8 (≈ 18.5 µM) | 4 (≈ 9.23 µM) | 8 (≈ 18.5 µM) | 4 (≈ 9.23 µM) | 4 (≈ 9.23 µM) | MIC (Staphylococcus aureus [5]): 2 µg/mL (≈ 4.61 µM); MIC (Staphylococcus aureus [6]): 4 µg/mL (≈ 9.23 µM) |
| O=C(O)c1cn(C2CC2)c2cc(N3CCNCC3)c(F)cc2c1=O [CIPROFLOXACIN] | – | – | – | – | – | – | fold change (FC) (Staphylococcus aureus [8]): 16; fold change (FC) (Staphylococcus aureus [9]): 64 |
| FC(F)(F)Oc1ccc2c(c1)[C@H]1[C@@H]3CC[C@@H](C3)[C@H]1[C@H](c1c[nH]nc1C(F)(F)F)N2 | Active | 8 (≈ 19.2 µM) | 4 (≈ 9.58 µM) | 8 (≈ 19.2 µM) | 4 (≈ 9.58 µM) | 4 (≈ 9.58 µM) | MIC (Staphylococcus aureus [5]): 4 µg/mL (≈ 9.58 µM); MIC (Staphylococcus aureus [6]): 8 µg/mL (≈ 19.2 µM) |
| Cc1onc(-c2ccccc2)c1C(=O)N[C@@H]1C(=O)N2[C@@H]1SC(C)(C)[C@@H]2C(=O)O [OXACILLIN] | – | – | – | – | – | – | MIC (Staphylococcus aureus [10]): 512 µg/mL (≈ 1280 µM); MIC (Staphylococcus aureus [11]): 256 µg/mL (≈ 638 µM); MIC (Staphylococcus aureus [12]): 512 µg/mL (≈ 1280 µM); MIC (Staphylococcus aureus [13]): 256 µg/mL (≈ 638 µM) |
| FC(F)(F)c1n[nH]cc1[C@@H]1Nc2ccccc2[C@H]2[C@@H]3CC[C@@H](C3)[C@H]21 | Active | – | – | – | – | – | – |
| FC(F)(F)c1ccc2c(c1)N[C@@H](c1c[nH]nc1C(F)(F)F)[C@@H]1[C@H]3CC[C@H](C3)[C@H]21 | Active | 8 (≈ 19.9 µM) | 4 (≈ 9.97 µM) | 8 (≈ 19.9 µM) | 8 (≈ 19.9 µM) | 8 (≈ 19.9 µM) | MIC (Staphylococcus aureus [5]): 8 µg/mL (≈ 19.9 µM); MIC (Staphylococcus aureus [6]): 8 µg/mL (≈ 19.9 µM) |
| FS(F)(F)(F)(F)c1ccc2c(c1)[C@H]1[C@@H]3CC[C@@H](C3)[C@H]1[C@H](c1cn[nH]c1)N2 | Active | – | 16 (≈ 40.9 µM) | – | – | – | – |
| CC(=O)NC[C@H]1CN(c2ccc(N3CCOCC3)c(F)c2)C(=O)O1 [LINEZOLID] | – | – | – | – | 2 (≈ 5.93 µM) | – | MBC (Staphylococcus aureus [14]): 64 µg/mL (≈ 190 µM); MBC (Enterococcus faecium [15]): > 128 µg/mL; MBC (Staphylococcus aureus [16]): 64 µg/mL (≈ 190 µM); MBC (Enterococcus faecalis [17]): 64 µg/mL (≈ 190 µM); MBC (Enterococcus faecalis [18]): > 128 µg/mL; MBC (Staphylococcus aureus [19]): 64 µg/mL (≈ 190 µM) |
| FC(F)Oc1ccc2c(c1)[C@H]1[C@@H]3CC[C@@H](C3)[C@H]1[C@H](c1c[nH]nc1C(F)(F)F)N2 | Active | – | – | – | – | – | – |
| O=C(O)c1ccc([C@@H]2Nc3ccc(S(F)(F)(F)(F)F)cc3[C@H]3[C@@H]4CC[C@@H](C4)[C@H]32)cc1 | Active | 4 (≈ 8.98 µM) | 4 (≈ 8.98 µM) | 4 (≈ 8.98 µM) | 4 (≈ 8.98 µM) | 4 (≈ 8.98 µM) | MIC (Staphylococcus aureus [5]): 4 µg/mL (≈ 8.98 µM); MIC (Staphylococcus aureus [6]): 16 µg/mL (≈ 35.9 µM) |
| C/C(=C\C(=O)OCCCCCCCCC(=O)O)C[C@@H]1OC[C@H](C[C@@H]2O[C@H]2[C@@H](C)[C@H](C)O)[C@@H](O)[C@H]1O [MUPIROCIN] | – | – | – | – | – | – | fold change (FC) (Staphylococcus aureus [9]): >250 |
| CN[C@H](CC(C)C)C(=O)N[C@H]1C(=O)N[C@@H](CC(N)=O)C(=O)N[C@H]2C(=O)N[C@H]3C(=O)N[C@H](C(=O)N[C@H](C(=O)O)c4cc(O)cc(O)c4-c4cc3ccc4O)[C@H](O)c3ccc(c(Cl)c3)Oc3cc2cc(c3O[C@@H]2O[C@H](CO)[C@@H](O)[C@H](O)[C@H]2O[C@H]2C[C@](C)(N)[C@H](O)[C@H](C)O2)Oc2ccc(cc2Cl)[C@H]1O [VANCOMYCIN] | – | 2 (≈ 1.38 µM) | – | > 128 | 1 (≈ 0.69 µM) | > 128 | MBC (Staphylococcus aureus [14]): 2 µg/mL (≈ 1.38 µM); MBC (Enterococcus faecium [15]): > 128 µg/mL; MBC (Staphylococcus aureus [16]): 2 µg/mL (≈ 1.38 µM); MBC (Enterococcus faecalis [17]): 2 µg/mL (≈ 1.38 µM); MBC (Enterococcus faecalis [18]): > 128 µg/mL; MBC (Staphylococcus aureus [19]): 2 µg/mL (≈ 1.38 µM) |
| FS(F)(F)(F)(F)c1ccc2c(c1)[C@H]1[C@@H]3CC[C@@H](C3)[C@H]1[C@H](c1c[nH]cn1)N2 | Active | – | 8 (≈ 20.4 µM) | – | – | – | – |
| FC(F)(F)c1n[nH]cc1-c1nc2ccc(S(F)(F)(F)(F)F)cc2c2c1[C@H]1CC[C@@H]2C1 | Active | 8 (≈ 17.6 µM) | 4 (≈ 8.78 µM) | 8 (≈ 17.6 µM) | 8 (≈ 17.6 µM) | 8 (≈ 17.6 µM) | MIC (Staphylococcus aureus [5]): 8 µg/mL (≈ 17.6 µM); MIC (Staphylococcus aureus [6]): 8 µg/mL (≈ 17.6 µM) |
| Oc1c(Cl)cc(Cl)cc1Sc1cc(Cl)cc(Cl)c1O | – | – | – | – | – | – | Activity (Cell membrane [20]): Active; Activity (Cell membrane [21]): Active |
| CC(C)Oc1ccc2c(c1)[C@H]1[C@@H]3CC[C@@H](C3)[C@H]1[C@H](c1c[nH]nc1C(F)(F)F)N2 | Active | – | – | – | – | – | – |
